Laboratory results reported in ChEMBL document CHEMBL1132232, “7alpha-Iodo and 7alpha-fluoro steroids as androgen receptor-mediated imaging agents” (J Med Chem, 1999).

Columns and labels:
[1] = test system: Rattus norvegicus; experiment: Distribution of tissue Radioactivity following Intravenous injection into castrated male rat thyroid at 4 hours time; type: ADME, organism-based, Thyroid gland; settings: in vivo
Summary of the method: (§1)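 Male Sprague–Dawley rats, about 250 g, were castrated and injected the next day via the tail vein with 5.4 μCi (2.4 pmol) of 125I tracer in ethanol/saline (1:4). There were 5–6 rats per group. At 0.5, 1, 2 or 4 h, rats were ether-anesthetized and killed by exsanguination. Tissues were dissected, weighed and counted, giving % injected dose/g and prostate/blood ratios.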

[2] = test system: Rattus norvegicus; experiment: Distribution of tissue Radioactivity following Intravenous injection into castrated male rat liver at 0.5 hours time; type: ADME, organism-based; settings: in vivo; summary of the method: as §1
[3] = test system: Rattus norvegicus; experiment: Distribution of tissue Radioactivity following Intravenous injection into castrated male rat prostate at 0.5 hours time; type: ADME, organism-based, Prostate gland; settings: in vivo; summary of the method: as §1
[4] = test system: Rattus norvegicus; experiment: Distribution of tissue Radioactivity following Intravenous injection into castrated male rat spleen at 0.5 hours time; type: ADME, organism-based; settings: in vivo; summary of the method: as §1
[5] = test system: Rattus norvegicus; experiment: Distribution of tissue Radioactivity following subcutaneous injection of […] of 5-alpha-DHT 15 min before the administration of the [125I]- tracer castrated male rat lung at 1 hour time; type: ADME, organism-based; settings: in vivo, sc
Summary of the method: (§2)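 Castrated male Sprague–Dawley rats, about 250 g, received 5α-DHT subcutaneously in propylene glycol/saline (3:2) 15 min before a tail-vein 125I tracer (5.4 μCi, 2.4 pmol, in ethanol/saline 1:4). There were 5–6 rats per group. At 1 h, rats were ether-anesthetized and exsanguinated. Tissues were weighed and counted as % injected dose/g, plus the prostate/blood ratio.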

[6] = test system: Rattus norvegicus; experiment: Distribution of tissue Radioactivity following Intravenous injection into castrated male rat spleen at 4 hours time; type: ADME, organism-based; settings: in vivo; summary of the method: as §1
[7] = test system: Rattus norvegicus; experiment: Distribution of tissue Radioactivity following Intravenous injection into castrated male rat prostate at 2 hours time; type: ADME, organism-based, Prostate gland; settings: in vivo; summary of the method: as §1
[8] = test system: Rattus norvegicus; experiment: Distribution of tissue Radioactivity following Intravenous injection into castrated male rat kidney at 1 hour time; type: ADME, organism-based; settings: in vivo; summary of the method: as §1
[9] = test system: Rattus norvegicus; experiment: Distribution of tissue Radioactivity following Intravenous injection into castrated male rat blood at 0.5 hours time; type: ADME, organism-based; settings: in vivo; summary of the method: as §1
[10] = test system: Rattus norvegicus; experiment: Distribution of tissue Radioactivity following subcutaneous injection of […] of 5-alpha-DHT 15 min before the administration of the [125I]- tracer castrated male rat thyroid at 1 hour time; type: ADME, organism-based, Thyroid gland; settings: in vivo, sc
[11] = test system: Rattus norvegicus; experiment: Distribution of tissue Radioactivity following Intravenous injection into castrated male rat fat at 4 hours time; type: ADME, organism-based, Adipose tissue; settings: in vivo; summary of the method: as §1
[12] = test system: Rattus norvegicus; experiment: Distribution of tissue Radioactivity following Intravenous injection into castrated male rat lung at 4 hours time; type: ADME, organism-based; settings: in vivo; summary of the method: as §1
[13] = test system: Rattus norvegicus; experiment: Distribution of tissue Radioactivity following subcutaneous injection of […] of 5-alpha-DHT 15 min before the administration of the [125I]- tracer castrated male rat blood at 1 hour time; type: ADME, organism-based; settings: in vivo, sc; summary of the method: as §2
[14] = test system: Rattus norvegicus; experiment: Distribution of tissue Radioactivity following Intravenous injection into castrated male rat prostate/blood at 4 hours time; type: ADME, organism-based; settings: in vivo; summary of the method: as §1
[15] = test system: Rattus norvegicus; experiment: Distribution of tissue Radioactivity following Intravenous injection into castrated male rat muscle at 1 hour time; type: ADME, organism-based; settings: in vivo; summary of the method: as §1
[16] = test system: Rattus norvegicus; experiment: Distribution of tissue Radioactivity following Intravenous injection into castrated male rat thyroid at 1 hour time; type: ADME, organism-based, Thyroid gland; settings: in vivo; summary of the method: as §1
[17] = test system: Rattus norvegicus; experiment: Distribution of tissue Radioactivity following Intravenous injection into castrated male rat muscle at 0.5 hours time; type: ADME, organism-based; settings: in vivo; summary of the method: as §1
[18] = test system: Rattus norvegicus; experiment: Distribution of tissue Radioactivity following Intravenous injection into castrated male rat kidney at 2 hours time; type: ADME, organism-based; settings: in vivo; summary of the method: as §1
[19] = test system: Rattus norvegicus; experiment: Distribution of tissue Radioactivity following Intravenous injection into castrated male rat spleen at 1 hour time; type: ADME, organism-based; settings: in vivo; summary of the method: as §1
[20] = test system: Rattus norvegicus; experiment: Distribution of tissue Radioactivity following Intravenous injection into castrated male rat liver at 4 hours time; type: ADME, organism-based; settings: in vivo; summary of the method: as §1
[21] = test system: Rattus norvegicus; experiment: Distribution of tissue Radioactivity following Intravenous injection into castrated male rat fat at 1 hour time; type: ADME, organism-based, Adipose tissue; settings: in vivo; summary of the method: as §1
[22] = test system: Rattus norvegicus; experiment: Distribution of tissue Radioactivity following Intravenous injection into castrated male rat prostate at 1 hours time; type: ADME, organism-based, Prostate gland; settings: in vivo; summary of the method: as §1
[23] = test system: Rattus norvegicus; experiment: Distribution of tissue Radioactivity following Intravenous injection into castrated male rat prostate/blood at 2 hours time; type: ADME, organism-based; settings: other tissue; summary of the method: as §1
[24] = test system: Rattus norvegicus; experiment: Distribution of tissue radioactivity following subcutaneous injection of […] of 5-alpha-DHT 15 min before the administration of the [125I] tracer castrated male rat prostate 1 hour time; type: ADME, organism-based, Prostate gland; settings: in vivo, sc
[25] = test system: Rattus norvegicus; experiment: Distribution of tissue Radioactivity following subcutaneous injection of […] of 5-alpha-DHT 15 min before the administration of the [125I]- tracer castrated male rat prostate/blood at 1 hour time; type: ADME, organism-based; settings: in vivo, sc; summary of the method: as §2

SMILES: C[C@]12CCC(=O)CC1C[C@@H](I)[C@@H]1[C@@H]2CC[C@@]2(C)[C@H]1CC[C@]2(C)O (stereo not given in full)
- Biodistribution [1]: 9.7%
- Dose/g [2]: 0.31%
- Biodistribution [3]: 0.21%
- Dose/g [4]: 0.13%
- Dose/g [5]: 0.28%
- Dose/g [6]: 0.17%
- Dose/g [7]: 0.44%
- Dose/g [8]: 0.27%
- Dose/g [9]: 0.3%
- Biodistribution [10]: 3.55%
- Biodistribution [11]: 0.17%
- Dose/g [12]: 0.28%
- Dose/g [13]: 0.35%
- Dose/g [14]: 1.19%
- Dose/g [15]: 0.07%
- Dose/g [16]: 4.07%
- Biodistribution [17]: 0.06%
- Dose/g [18]: 0.25%
- Biodistribution [19]: 0.16%
- Dose/g [20]: 0.24%
- Dose/g [21]: 0.25%
- Dose/g [22]: 0.39%
- Biodistribution [23]: 1.43%
- Biodistribution [24]: 0.23%
- Dose/g [25]: 0.66%
